Screens (PubChem)
This is one part of a sample in which hits are shown more often than they occur.
IDH1 R132H inh: IDH1 R132H (human) inhibition. O75874. IDH1 R132H reductase, diaphorase/resazurin fluorescence, 60 min. inhibition, % at 10 µM. 70,000 tested, 0.18% active. AID 624101; in the data active means inhibition above about 34%; inconclusive means no clear call, values can overlap the other calls; inactive means below about 11%;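 further: 0% = DMSO and 100% = no enzyme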
Target sequence (O75874 whole entry R132H): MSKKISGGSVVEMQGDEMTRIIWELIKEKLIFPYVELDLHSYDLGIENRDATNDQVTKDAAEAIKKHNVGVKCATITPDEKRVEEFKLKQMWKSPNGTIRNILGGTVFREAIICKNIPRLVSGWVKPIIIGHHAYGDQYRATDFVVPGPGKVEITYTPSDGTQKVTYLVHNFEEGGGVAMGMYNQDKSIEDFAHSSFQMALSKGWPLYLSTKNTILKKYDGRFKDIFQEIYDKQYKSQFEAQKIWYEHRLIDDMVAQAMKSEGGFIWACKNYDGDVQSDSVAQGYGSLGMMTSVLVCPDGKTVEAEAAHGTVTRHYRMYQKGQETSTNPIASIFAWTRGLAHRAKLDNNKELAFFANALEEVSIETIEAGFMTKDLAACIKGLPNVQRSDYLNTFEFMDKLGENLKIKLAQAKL
GASC1 inh: inhibitors of human demethylase GASC-1 KDM4C | GST-KDM4C 2-372, H3K9me3 peptide, LANCE TR-FRET | inhibition, % at 12.5 µM | AID 720574 | 96,000 tested, 0.15% active | Q9H3R0;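 active means mean replicate inhibition above about 25%, with at least 55% of replicates also reaching it, limit read from the data, passing the limit was not always enough; inconclusive means only one of those two conditions met; inactive means neither condition met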
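Test system: N-terminal GST-fused human GASC-1 (KDM4C) fragment, residues 2-372; quantity: GASC-1 enzyme at 10 nM final in reaction; dosing: single dose; schedule: 30 min demethylation and 1 h detection at room temperature; signal: LANCE TR-FRET, excitation 340 nm, emissions 618 and 671 nm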
T cruzi growth-1: T. cruzi proliferation inhibition; T. cruzi beta-gal in NIH3T3, GalScreen luminescence, 90 h; inhibition, % at 8.34 µM; 77,000 tested, 5.9% active; AID 624255;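 active means mean inhibition above about 93%, with at least 55% of replicates each passing it, limit read from the data, passing the limit was not always enough; inconclusive means only one of those two conditions holds; inactive means neither condition holds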
T cruzi growth-2: Trypanosoma cruzi proliferation inhibition. 5,600 tested, 72% active. inhibition, % at 8.35 µM. shares compounds with T cruzi growth-1. T. cruzi beta-gal in NIH3T3, GalScreen luminescence, 90 h;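 active means mean replicate inhibition above about 95% and at least 55% of replicates individually reaching it, limit read from the data; inconclusive means only one of the two criteria is met; inactive means neither criterion is met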
T cruzi growth-3: blocks T. cruzi growth in NIH3T3 host cells. shares compounds with T cruzi growth-1. T. cruzi beta-gal in NIH3T3, GalScreen luminescence, 90 h. inhibition, % at 2.09 µM. 5,600 tested, 21% active. AID 651740;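 active means mean inhibition above about 95%, with at least 55% of replicates also reaching it, limit read from the data; inconclusive means meets just one of the two conditions; inactive means meets neither condition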;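 further: plate controls were neutral control median for no effect and positive control median for full effect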
NIH3T3 tox: NIH/3T3 (mouse) viability loss | shares compounds with T cruzi growth-1 | NIH/3T3 viability, CellTiter-Glo ATP luminescence, 90 h | cytotoxicity (signal decrease), % at 8.35 µM | 5,600 tested, 14% active;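 active means mean signal decrease across replicates above about 35% based on untreated-well scatter, with enough replicates individually passing, limit read from the data; inconclusive means no rule stated though some were filed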;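 further: 0% = median of neutral control wells and 100% = median of positive control wells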
NIH3T3 tox 2: cytotoxicity in mouse NIH/3T3 fibroblasts; inhibition, % at 24.9 µM; shares compounds with T cruzi growth-1; NIH/3T3 viability, CellTiter-Glo ATP luminescence, 90 h; 5,600 tested, 56% active; AID 651744;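 active means mean loss of cell viability signal at or above a set limit, and enough replicates individually reaching it; inconclusive means meets only the mean limit or only the replicate share; inactive means meets neither condition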;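 further: 0% = median of neutral control wells and 100% = median of positive control wells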
The depositor's hits bear a star; ? = inconclusive; / = no result shown.

SMILES	IDH1 R132H inh	GASC1 inh	T cruzi growth-1	T cruzi growth-2	T cruzi growth-3	NIH3T3 tox	NIH3T3 tox 2
CCOC(=O)c1c(NC(=O)C2(C)Cc3ccccc3C(=O)O2)sc(C)c1C (stereo unspecified)	0	/	/	/	/	/	/
COc1ccc(NC(=O)C2=C(C)NC(=O)NC2c2cc(OC)ccc2OC)c(OC)c1 (stereo unspecified)	0	/	/	/	/	/	/
C[C@H]1CN([C@@H](C)CO)C(=O)c2cc(NS(=O)(=O)c3ccc(F)cc3)ccc2O[C@@H]1CN(C)S(=O)(=O)c1ccc(Cl)cc1	-1	-1	27	/	/	/	/
CCOC(=O)C1=C(C)Nc2ncnn2C1c1ccccc1[N+](=O)[O-] (stereo unspecified)	1	/	/	/	/	/	/
C[C@H](CO)N1C[C@H](C)[C@H](CN(C)C(=O)Nc2ccc(F)cc2)Oc2ncc(C#Cc3cccc(F)c3)cc2C1=O	2	-3	?	90	68	75*	105*
CCCNC(=O)N1[C@H](CO)[C@@H](c2ccccc2)[C@@H]1CNC(=O)c1ccccc1	/	0	75	/	/	/	/
CCCN(C)C[C@@H]1Oc2cc(C#Cc3cccc(F)c3)ccc2S(=O)(=O)N([C@@H](C)CO)C[C@H]1C	0	-1	116*	110*	10	4	104*
Cc1ccc(S(=O)(=O)Nc2ccc3c(c2)C(=O)N([C@@H](C)CO)C[C@@H](C)[C@H](CN(C)C(=O)NC2CCCCC2)OCCCC[C@H](C)O3)cc1	/	-3	114*	92	-32	-20	-16
Cc1cc(C)nc(/N=C2\NC(=O)CC(C(=O)O)N2c2cccc(C(F)(F)F)c2)n1 (stereo unspecified)	0	/	/	/	/	/	/
Cc1cccc(-c2ccc([C@H]3[C@@H](CO)N4CCCCN(C(=O)NC(C)C)C[C@H]34)cc2)c1	/	-2	109*	108*	84	-15	105*
COC(=O)C1=COC(O[C@@H]2O[C@H](CO)[C@@H](O)[C@H](O)[C@H]2O)[C@@H]2[C@@](C)(O)CC[C@]12O (stereo partly specified)	0	/	/	/	/	/	/
C[C@@H]1CN([C@H](C)CO)S(=O)(=O)c2ccc(C#Cc3ccncc3)cc2O[C@@H]1CN(C)C(=O)C1CC1	-5	1	80	/	/	/	/
CC(C)(O)C#Cc1ccc([C@H]2[C@@H](CO)N3CCCCN(C(=O)c4cccc(F)c4)C[C@@H]23)cc1	/	1	103*	105*	46	15	-30
Cc1ccccc1S(=O)(=O)N(C)C[C@H]1OCc2ccccc2-c2ccccc2C(=O)N([C@@H](C)CO)C[C@H]1C	-4	1	92	/	/	/	/
Cc1ccccc1S(=O)(=O)N1CC[C@@H]2[C@@H](CO)N(C)c3ccc(Br)cc3[C@@H]21	/	2	?	100*	35	-2	106*
CC(C)CC#Cc1ccc2c(c1)O[C@H](CN(C)C(=O)NC1CCCC1)[C@@H](C)CN([C@H](C)CO)S2(=O)=O	2	0	79	/	/	/	/
COc1ccc(NC(=O)Cn2cnc3sc(-c4ccccc4)cc3c2=O)cc1	0	/	/	/	/	/	/
C[C@@H]1CCCCO[C@H](CN(C)S(=O)(=O)c2cccs2)[C@@H](C)CN([C@@H](C)CO)C(=O)c2cc(NS(=O)(=O)c3ccc(Cl)cc3)ccc2O1	/	0	93*	98*	99*	-16	-2
COCC(=O)N1[C@H](C(=O)Nc2ccccc2)[C@@H](CO)[C@@H]2Cn3c(ccc(-c4ccc(F)cc4)c3=O)[C@@H]21	/	-1	10	/	/	/	/
CCc1cnc(N2[C@@H](C#N)[C@@H](c3ccccc3)[C@@H]2CO)s1	/	0	-3	/	/	/	/
O=C(CN1CCOCC1)N1CCCCN2[C@H](CO)[C@H](c3ccc(C#Cc4ccccc4F)cc3)[C@H]2C1	/	1	118*	87	20	19	95*
COc1cc(C2NC(=O)NC(c3ccccc3)=C2C(=O)c2ccccc2)cc(Cl)c1OCC(N)=O (stereo unspecified)	4	/	/	/	/	/	/
CC(C)c1ccc(S(=O)(=O)NCc2cccnc2)cc1	0	/	/	/	/	/	/
COc1ccccc1C#Cc1ccc([C@@H]2[C@H]3CN(C(=O)C4CC4)CCCCN3[C@H]2CO)cc1	/	/	103*	109*	50	?	102*
C/C=C/c1ccc2c(c1)O[C@H](CN(C)C(=O)c1ccc3c(c1)OCO3)[C@@H](C)CN([C@@H](C)CO)S2(=O)=O	0	-2	50	/	/	/	/
SMILES	IDH1 R132H inh	GASC1 inh	T cruzi growth-1	T cruzi growth-2	T cruzi growth-3	NIH3T3 tox	NIH3T3 tox 2
COc1ccc(C#Cc2cnc3c(c2)C(=O)N([C@H](C)CO)C[C@H](C)[C@H](CN(C)C(=O)Nc2cccc(OC)c2)O3)cc1	/	-6	42	/	/	/	/
C[C@H]1CN([C@@H](C)CO)C(=O)c2cccc(NC(=O)c3nc4ccccc4s3)c2O[C@H]1CN(C)Cc1ccc(C(F)(F)F)cc1	0	-4	?	110*	65	34	96*
O=C(CSc1nnc(-c2ccccc2F)n1-c1ccccc1)Nc1ccc2cn[nH]c2c1	0	/	/	/	/	/	/
COc1cccc(C(=O)Nc2ccc3c(c2)OC[C@H](C)N(CCc2ccccc2)C[C@H](C)[C@@H](OC)CN(C)C3=O)c1	0	-2	116*	103*	77	-6	8
C[C@@H]1O[C@@H](O[C@H]2[C@@H]3C=CO[C@@H](O[C@@H]4O[C@H](CO)[C@@H](O)[C@H](O)[C@H]4O)[C@@H]3[C@@]3(CO)O[C@@H]23)[C@H](OC(=O)/C=C/c2ccc(O)cc2)[C@H](O)[C@H]1O	0	/	/	/	/	/	/
[N-]=[N+]=NCC(=O)N1CCN(c2ccccc2)CC1	0	/	/	/	/	/	/
N#C[C@H]1[C@@H](c2ccc(C#CC3CCCC3)cc2)[C@H](CO)N1C(=O)Cc1ccccn1	/	2	/	/	/	/	/
C/C=C/c1ccc2c(c1)O[C@H](CN(C)S(C)(=O)=O)[C@@H](C)CN([C@H](C)CO)S2(=O)=O	1	0	-11	/	/	/	/
C[C@H]1CN([C@@H](C)CO)C(=O)c2cccc(NC(=O)C3CCOCC3)c2O[C@H]1CN(C)C(=O)Nc1cccc2ccccc12	-1	4	6	/	/	/	/
CC(C(=O)Nc1cccc(Cl)c1)N(c1ccc(Cl)cc1)S(C)(=O)=O (stereo unspecified)	0	/	/	/	/	/	/
C[C@@H]1CN([C@H](C)CO)C(=O)c2cc(NS(=O)(=O)c3ccc(Cl)cc3)ccc2O[C@@H](C)CCCCO[C@H]1CN(C)C(=O)Nc1ccc2c(c1)OCO2	2	0	/	/	/	/	/
C[C@@H]1CCCCO[C@H](CN(C)Cc2ccc(C(F)(F)F)cc2)[C@@H](C)CN([C@H](C)CO)C(=O)c2cc(NC(=O)C3CCCCC3)ccc2O1	/	2	70	/	/	/	/
C[C@H](CO)N1C[C@H](C)[C@H](CN(C)C(=O)Nc2ccc(C(F)(F)F)cc2)OCCCC[C@H](C)Oc2ccc(NC(=O)Cc3ccccc3)cc2C1=O	/	-1	?	103*	102*	18	33*
COc1cccc(NC(=O)N(C)C[C@H]2Oc3ncc(C#Cc4ccc(F)cc4)cc3C(=O)N([C@H](C)CO)C[C@H]2C)c1	/	-2	41	/	/	/	/
C[C@@H]1CN([C@H](C)CO)S(=O)(=O)c2ccc(-c3ccccc3)cc2O[C@@H]1CN(C)Cc1ccccc1	0	0	94	/	/	/	/
